According to paper PMC2661818 (Psychopharmacology, 2008):
Structures can show the parent of a compound that is named as a salt. Where two headings read alike, the source gives them in different places.

Assays:
[1] = system: rats trained to discriminate 10 mg/kg cocaine, IP from saline; format: in vivo, Sprague—Dawley rats; details: for Maximal cocaine responding: SEM in parentheses; for Maximal levels of cocaine responding: in each/all rearing groups (BMS, AFR, LMS)
Procedure, shortened: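 Adult Sprague–Dawley rats (6 per rearing condition per sex) from BMS, LMS or AFR rearing, trained at 10 mg/kg IP (15-min pretreatment) vs saline. Tests: 10 consecutive responses on either manipulandum gave a pellet. Novel training-drug doses (0.56–18 mg/kg) in random order; pretreatment 1–120 min. Group mean % drug responding: ≥80% full, ≤20% saline-like. Rates as % of vehicle.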

[2] = system: rats discriminating cocaine injections; details: cited from earlier work; for Cocaine-like responding (partial): ref Witkin et al. 1991; for Substitution for the cocaine cue: reduced training dose (3.0 mg/kg cocaine), ref Terry et al. 1994
[3] = Plasma cocaine assessment by LC/MS/MS; format: in vivo, Sprague—Dawley rats; details: males, 10 mg/kg IP
c-Fos = test: Cocaine-induced c-Fos expression; format: in vivo, Sprague—Dawley rats; details: 10 mg/kg IP, 14 days
rats = details: ref Moffett et al. (2006a), cited from earlier work
[4] = rat, IP injection, cited from earlier work
[5] = females, all rearing conditions

## Fc1ccc(C(OCCN2CCN(CCCc3ccccc3)CC2)c2ccc(F)cc2)cc1 [GBR12909, GBR12909 bismesylate hydrate]
[1]; females, AFR
  Doses producing more cocaine-like responding: 5.6 to 18 mg/kg
  Maximal cocaine responding: 80.28%
[1]; females, BMS
  Maximal cocaine responding: 99.64%
[1]; females, LMS
  Doses producing more partial responding: 3.2 to 10 mg/kg
  Maximal cocaine responding: 83.39%
[1]; [5]
  Effect on rate of responding: dose dependently decreased
[1]; males, AFR, two lowest doses (1.0–3.2 mg/kg)
  Generalization profile: partial cocaine responding
[1]; males, BMS and LMS, two lowest doses (1.0–3.2 mg/kg)
  Generalization profile: saline responding
[1]; males, all rearing conditions
  Effect on rate of responding: dose dependently decreased rate of responding

## Oc1cc2c(cc1O)C(c1ccccc1)CNCC2 (stereo not shown) [SKF38393, SKF38393 hydrobromide]
[1]; [5]
  Effect on rate of responding: dose dependently decreased
[1]; females
  Maximal levels of cocaine responding: approximately 50%
[1]; males, AFR and LMS, 18 mg/kg
  Generalization profile: partial generalization
[1]; males, AFR
  Maximal cocaine responding: 81.41%
[1]; males, BMS and AFR groups, 32 mg/kg
  Rates of responding (disrupted): < 0.20 mean responses per second
[1]; males, BMS
  Maximal cocaine responding: 95.68%
[1]; males, LMS
  Maximal cocaine responding: 83.52%
[1]; males, all rearing conditions
  Effect on rate of responding: dose-dependent decreases in rates
[1]; males, all rearing conditions, 10 mg/kg
  Generalization profile: partial generalization
[2]; 10 mg/kg cocaine training dose
  Cocaine-like responding (partial): 20–80%
[2]
  Substitution for the cocaine cue: substitute fully

## COC(=O)[C@H]1[C@@H](OC(=O)c2ccccc2)C[C@@H]2CC[C@H]1N2C [cocaine, Cocaine hydrochloride]
[1]; [5]
  Effect on rate of responding: dose dependently decreased rate of responding
[1]; males, all rearing conditions
  Effect on rate of responding: did not have an effect on rate of responding
[1]; novel doses 0.56–18 mg/kg, all groups
  Cocaine-appropriate responding as a function of dose: dose-dependent increases in cocaine-appropriate responding
[3]
  Plasma cocaine levels, effect of time: decreasing from 15 to 60 min
c-Fos; AFR females, NAcc Core and central CPu
  Fos-IR, cocaine- vs saline-treated: significantly greater Fos-IR
c-Fos; AFR males, central and dorsomedial CPu
  c-Fos expression, cocaine- vs saline-treated: trend for significantly greater c-Fos expression
c-Fos; BMS males and females, any brain region examined
  c-Fos expression, cocaine- vs saline-treated: never statistically significant differences
c-Fos; LMS males, ICjM
  c-Fos, cocaine- vs saline-treated: showed significance
rats; BMS rats
  Self-administration: did not self administer cocaine above saline levels at any dose tested
rats; LMS rats
  Dose at which self-administration was acquired: 0.0625 mg/kg/infusion
[4]; ref Misra et al. 1974
  Time to peak plasma: 4 h
[4]; ref Nayak et al. 1976
  Elimination half-life (t1/2): 48 to 60 min

## CCCN1CCC[C@@H]2Cc3n[nH]cc3C[C@H]21 [quinpirole, quinpirole hydrochloride]
[1]; females, all groups, doses of 0.061–0.18 mg/kg
  Generalization profile: intermediate levels of responding
[1]; [5]
  Effect on rate of responding: dose dependently decreased
[1]; females
  Maximal levels of cocaine responding: ~80%
[1]; males, LMS, all doses except 0.125 mg/kg
  Generalization profile: only partial generalization
[1]; males, all rearing conditions
  Effect on rate of responding: dose dependently decreased the number of responses
[2]; 10 mg/kg cocaine training dose, ref Barrett and Appel 1989, Callahan et al. 1991, Callahan and Cunningham 1993
  Generalization to the cocaine cue: full generalization
[2]; 10 mg/kg cocaine training dose
  Cocaine-like responding (partial): 20–80%
[2]
  Substitution for the cocaine cue: substitute fully
